Source: ChEMBL document CHEMBL1154114, “7-((4-Substituted)piperazin-1-yl) derivatives of ciprofloxacin: synthesis and in vitro biological evaluation as potential antitumor agents” (Bioorg Med Chem, 2009)

Assays:
[1] = system: LoVo; assay: Antitumor activity against human LoVo cells after 5 days by MTT assay; type: functional, cell-based; details: 120 h
Procedure, shortened: (§1)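 Five human cancer lines (prostate PC-3, glioblastoma U373-MG, colorectal LoVo, NSCLC A549, breast MCF-7) plated at 10⁴ to 3×10⁴ cells/mL depending on cell type, allowed 24 h to attach, then cultured 120 h with or without drug at nine concentrations. MTT reduction to formazan read at 570 nm (reference 630 nm).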

[2] = Toxicity in ip dosed B6D2F1 mouse assessed as maximum tolerated dose after 28 days; type: organism-based; details: in vivo
Procedure, shortened: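 Healthy mice, three per group, each given a single ip dose and observed for up to 28 days. The MTD index is the highest single dose given without causing any deaths in the group.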

[3] = system: PC-3; assay: Antitumor activity against human PC3 cells after 5 days by MTT assay; type: functional, cell-based; details: PC-3, 120 h; procedure, shortened: as §1
[4] = system: A549; assay: Antitumor activity against human A549 cells after 5 days by MTT assay; type: functional, cell-based; details: A549, 120 h; procedure, shortened: as §1
[5] = Antitumor activity against human U373MG cells after 5 days by MTT assay; type: functional, cell-based, U-373MG ATCC; details: U373 MG, 120 h; procedure, shortened: as §1
[6] = system: MCF7; assay: Antitumor activity against human MCF7 cells after 5 days by MTT assay; type: functional, cell-based; details: MCF7, 120 h; procedure, shortened: as §1
[7] = Stability in phosphate buffer of pH 7.4 after 6 days; type: physicochemical; details: read-out: Stability
Procedure, shortened: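 Compound dissolved at 1 mM in DMSO, diluted with phosphate buffer pH 7.4 to 1 mL, incubated sealed at 37 °C for 6 days. A t0 aliquot was held at 4 °C. HPLC with 280 nm detection and duplicate injections, with expected degradation products as references. Stability is taken as compound peak area over (compound + degradation product) peak area.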

[8] = system: Drosophila melanogaster; assay: Inhibition of Drosophila melanogaster DNA topoisomerase 2-mediated pBR322 DNA relaxation by agarose gel electrophoresis
[9] = system: CHO; assay: Inhibition of verapamil-resistant CHO cell proliferation by colony-forming assay; type: cell-based; details: Cricetulus griseus
[10] = system: CHO; assay: Inhibition of CHO cell proliferation by colony-forming assay; type: cell-based; details: Cricetulus griseus
[11] = system: NCI-H460; assay: Inhibition of human NCI-H460 cell proliferation by sulphorodhamine B assay; type: functional, cell-based
[12] = system: EJ; assay: Inhibition of human EJ cell proliferation by MTT assay; type: functional, cell-based
[13] = system: SK-MEL; assay: Inhibition of human SK-MEL cell proliferation by MTT assay; type: functional, cell-based
[14] = system: SW480; assay: Inhibition of human SW480 cell proliferation by MTT assay; type: functional, cell-based
[15] = system: A-431; assay: Inhibition of human A431 cell proliferation by MTT assay; type: functional, cell-based
[16] = system: KB; assay: Inhibition of human KB cell proliferation by MTT assay; type: functional, cell-based
[17] = system: MCF7; assay: Inhibition of human MCF7 cell proliferation by MTT assay; type: functional, cell-based
[18] = Inhibition of mouse NIH/3T3 cell proliferation by MTT assay; type: cell-based; details: NIH3T3
[19] = system: HeLa; assay: Inhibition of human HeLa cell proliferation; type: functional, cell-based

**Q.** Which results are given for CCOC(=O)N1CCN(c2cc3c(cc2F)c(=O)c(C(=O)O)cn3C2CC2)CC1?
**A.** IC50 [1]: 272 µM; MTD at 672 h [2]: > 80 mg/kg; IC50 [3]: 385 µM; IC50 [4]: > 1000 µM; IC50 [5]: 228 µM; IC50 [6]: 455 µM; remaining at 144 h [7]: 100%

**Q.** With CCCCCCC(=O)N1CCN(c2cc3c(cc2F)c(=O)c(C(=O)O)cn3C2CC2)CC1 as the molecule, how does the IC50 [1] read?
**A.** 793 µM

**Q.** And the MTD at 672 h [2]?
**A.** > 80 mg/kg

**Q.** What about the IC50 [3] of the same molecule?
**A.** 779 µM

**Q.** What about the IC50 [4] of the same molecule?
**A.** 808 µM

**Q.** And the IC50 [5]?
**A.** 729 µM

**Q.** And the IC50 [6]?
**A.** 754 µM

**Q.** And the remaining at 144 h [7]?
**A.** 100%

**Q.** Which results are given for O=C(O)c1cn(C2CC2)c2cc(-c3ccc(O)cc3)c(F)cc2c1=O?
**A.** Activity [8]: 130 µM; IC50 [9]: 40 µM; IC50 [10]: 20 µM

**Q.** Which results are given for O=C(O)c1cn(C2CC2)c2c(F)c(-c3ccc(O)cc3)c(F)cc2c1=O?
**A.** Activity [8]: 60 µM; IC50 [9]: 12 µM; IC50 [10]: 9 µM

**Q.** Which IC50 [1] does the source give for CCCCCCCCCCCCOC(=O)N1CCN(c2cc3c(cc2F)c(=O)c(C(=O)O)cn3C2CC2)CC1 here?
**A.** 347 µM

**Q.** What about the IC50 [3] of the same molecule?
**A.** 217 µM

**Q.** And the IC50 [4]?
**A.** 273 µM

**Q.** And the IC50 [5]?
**A.** 94 µM

**Q.** And the IC50 [6]?
**A.** 200 µM

**Q.** For CCCCCCCCCCCCCC(=O)N1CCN(c2cc3c(cc2F)c(=O)c(C(=O)O)cn3C2CC2)CC1, which IC50 [1] is on record?
**A.** 101 µM

**Q.** What about the IC50 [3] of the same molecule?
**A.** 94 µM

**Q.** And the IC50 [4]?
**A.** 56 µM

**Q.** And the IC50 [5]?
**A.** 205 µM

**Q.** What about the IC50 [6] of the same molecule?
**A.** 96 µM

**Q.** Which IC50 [1] does the source give for CC(=O)N1CCN(c2cc3c(cc2F)c(=O)c(C(=O)O)cn3C2CC2)CC1 here?
**A.** 323 µM

**Q.** And the IC50 [3]?
**A.** 680 µM

**Q.** What about the IC50 [4] of the same molecule?
**A.** 584 µM

**Q.** What about the IC50 [5] of the same molecule?
**A.** 535 µM

**Q.** And the IC50 [6]?
**A.** 803 µM

**Q.** What does the source list for CCn1cc(C(=O)O)c(=O)c2cc(F)c(N3CCNCC3)cc21 [NORFLOXACIN]?
**A.** IC50 [11]: 86 µM; IC50 [12]: 210 µM; IC50 [13]: 194 µM; IC50 [14]: 168 µM; IC50 [15]: 70 µM; IC50 [16]: 150 µM; IC50 [17]: 238 µM; IC50 [18]: > 1000 µM; IC50 [19]: 390 µM

**Q.** Which results are given for CCn1cc(C(=O)O)c(=O)c2cc(F)c(N3CCNC(C)C3)c(F)c21 (centres undefined) [LOMEFLOXACIN]?
**A.** IC50 [18]: 483 µM; IC50 [19]: 410 µM

**Q.** For CCCCCCCCCCC(=O)OCC(=O)N1CCN(c2cc3c(cc2F)c(=O)c(C(=O)O)cn3C2CC2)CC1, which IC50 [1] is on record?
**A.** 828 µM

**Q.** What about the IC50 [4] of the same molecule?
**A.** > 1000 µM

**Q.** And the IC50 [5]?
**A.** > 1000 µM

**Q.** And the IC50 [6]?
**A.** 816 µM

**Q.** Which IC50 [1] does the source give for O=C(O)c1cn(C2CC2)c2cc(N3CCN(C(=O)Cc4ccccc4)CC3)c(F)cc2c1=O here?
**A.** 41 µM

**Q.** And the IC50 [3]?
**A.** 243 µM

**Q.** What about the IC50 [4] of the same molecule?
**A.** 29 µM

**Q.** And the IC50 [5]?
**A.** 34 µM

**Q.** And the IC50 [6]?
**A.** 32 µM

**Q.** What does the source list for CCCCCC(=O)OCC(=O)N1CCN(c2cc3c(cc2F)c(=O)c(C(=O)O)cn3C2CC2)CC1?
**A.** IC50 [1]: 27 µM; IC50 [3]: 14 µM; IC50 [4]: 20 µM; IC50 [5]: 28 µM; IC50 [6]: 72 µM; remaining at 144 h [7]: > 99%

**Q.** For O=C(O)c1cn(C2CC2)c2cc(N3CCN(C(=O)CO)CC3)c(F)cc2c1=O, which IC50 [1] is on record?
**A.** 408 µM

**Q.** What about the IC50 [3] of the same molecule?
**A.** 433 µM

**Q.** And the IC50 [4]?
**A.** 456 µM

**Q.** What about the IC50 [5] of the same molecule?
**A.** 294 µM

**Q.** And the IC50 [6]?
**A.** 985 µM

**Q.** With CCCCCCCCOC(=O)N1CCN(c2cc3c(cc2F)c(=O)c(C(=O)O)cn3C2CC2)CC1 as the molecule, how does the IC50 [1] read?
**A.** 43 µM

**Q.** And the MTD at 672 h [2]?
**A.** > 80 mg/kg

**Q.** What about the IC50 [3] of the same molecule?
**A.** 24 µM

**Q.** And the IC50 [4]?
**A.** 21 µM

**Q.** And the IC50 [5]?
**A.** 79 µM

**Q.** What about the IC50 [6] of the same molecule?
**A.** 23 µM

**Q.** What about the remaining at 144 h [7] of the same molecule?
**A.** 100%

**Q.** Which IC50 [1] does the source give for CCCCCCCCCCOC(=O)N1CCN(c2cc3c(cc2F)c(=O)c(C(=O)O)cn3C2CC2)CC1 here?
**A.** 32 µM

**Q.** And the IC50 [3]?
**A.** 24 µM

**Q.** And the IC50 [4]?
**A.** 44 µM

**Q.** And the IC50 [5]?
**A.** 401 µM

**Q.** And the IC50 [6]?
**A.** 20 µM

**Q.** Which IC50 [19] does the source give for NC1CCN(c2nc3c(cc2F)c(=O)c(C(=O)O)cn3-c2ccc(F)cc2F)C1 (centres undefined) [TOSUFLOXACIN] here?
**A.** 32 µM

**Q.** For COc1c(N2CCNC(C)C2)c(F)cc2c(=O)c(C(=O)O)cn(C3CC3)c12 (centres undefined) [GATIFLOXACIN], which IC50 [19] is on record?
**A.** 400 µM

**Q.** Which results are given for C[C@@H]1CN(c2c(F)c(N)c3c(=O)c(C(=O)O)cn(C4CC4)c3c2F)C[C@H](C)N1 [SPARFLOXACIN]?
**A.** IC50 [18]: 122 µM; IC50 [19]: 265 µM

**Q.** For CCCCC(=O)N1CCN(c2cc3c(cc2F)c(=O)c(C(=O)O)cn3C2CC2)CC1, which IC50 [1] is on record?
**A.** 87 µM

**Q.** And the IC50 [3]?
**A.** 73 µM

**Q.** What about the IC50 [4] of the same molecule?
**A.** 64 µM

**Q.** And the IC50 [5]?
**A.** 86 µM

**Q.** What about the IC50 [6] of the same molecule?
**A.** 316 µM

**Q.** Which results are given for CCCCOC(=O)N1CCN(c2cc3c(cc2F)c(=O)c(C(=O)O)cn3C2CC2)CC1?
**A.** IC50 [1]: 52 µM; MTD at 672 h [2]: > 80 mg/kg; IC50 [3]: 9 µM; IC50 [4]: 42 µM; IC50 [5]: 31 µM; IC50 [6]: 14 µM; remaining at 144 h [7]: 100%
